Results reported in ChEMBL document CHEMBL1221219, “Selective blockade of 2-arachidonoylglycerol hydrolysis produces cannabinoid behavioral effects” (Nat Chem Biol, 2009).
Calls of active or inactive are those of the source.

How the values were obtained:
Mus musculus [1] = assay: Inhibition of FAAH in intraperitoneally dosed C57B1/6J mouse brain membrane after 4 hrs by competitive activity-based protein profiling method; assay type: functional, organism-based
Outline: (§1)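 Male C57Bl/6J mice (6-8 weeks, 20-26 g) given inhibitor i.p. in 4:1 v/v PEG300:Tween80 at 4 ul g^-1 (4-40 mg kg^-1); vehicle controls. Brain membrane proteomes (1 mg ml^-1 in PBS) labelled with FP-rhodamine (2 μM) for 30 min at room temperature. Readout by SDS-PAGE and in-gel fluorescence scanning, compared with vehicle.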

Mus musculus [2] = assay: Inhibition of PAFAH-1Bb in C57B1/6J mouse brain membrane at 16 mg/kg, ip after 4 hrs by competitive activity-based protein profiling-MudPIT method; assay type: functional, organism-based; set-up: dose 16 mg/kg
Outline: (§2)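 After i.p. dosing in 4:1 PEG300:Tween80, male C57Bl/6J mice were killed at 4 h. Brain membrane proteomes from treated and vehicle mice were labelled with FP-biotin. Labelled proteins were enriched on avidin, digested on-bead with trypsin and analysed by multidimensional LC-MS. Proteins were identified by SEQUEST, and dosed samples were compared with vehicle.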

Mus musculus [3] = assay: Inhibition of MAGL in C57B1/6J mouse brain membrane at 16 mg/kg, ip after 4 hrs by competitive activity-based protein profiling-MudPIT method; assay type: functional, organism-based; set-up: dose 16 mg/kg; outline: as §2
Mus musculus [4] = assay: Inhibition of MAGL in orally dosed C57B1/6J mouse brain membrane after 4 hrs; assay type: functional, organism-based
Outline: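 Oral dosing used male C57Bl/6J mice (6-8 weeks) given inhibitor in PEG300 vehicle at 4 ul g^-1, handled as for i.p. dosing. Brains were taken 4 h later for analysis of brain membrane hydrolase activity.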

Mus musculus [5] = assay: Inhibition of PPME1 in C57B1/6J mouse brain membrane at 16 mg/kg, ip after 4 hrs by competitive activity-based protein profiling-MudPIT method; assay type: functional, organism-based; set-up: dose 16 mg/kg; outline: as §2
Mus musculus [6] = assay: Inhibition of CTHA in C57B1/6J mouse brain membrane at 16 mg/kg, ip after 4 hrs by competitive activity-based protein profiling-MudPIT method; assay type: functional, organism-based; set-up: dose 16 mg/kg
Outline: (§3)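 Mice were dosed 16 mg kg^-1 i.p. or vehicle and killed at 4 h. Brain membrane proteomes were labelled with FP-biotin, avidin-enriched, trypsin-digested on bead, analysed by multidimensional LC-MS and identified by SEQUEST.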

Mus musculus [7] = assay: Inhibition of DPP8 in C57B1/6J mouse brain membrane at 16 mg/kg, ip after 4 hrs by competitive activity-based protein profiling-MudPIT method; assay type: functional, organism-based; set-up: dose 16 mg/kg; outline: as §3
Mus musculus [8] = assay: Inhibition of PLA2G7 in C57B1/6J mouse brain membrane at 16 mg/kg, ip after 4 hrs by competitive activity-based protein profiling-MudPIT method; assay type: functional, organism-based; set-up: dose 16 mg/kg; outline: as §2
Mus musculus [9] = assay: Decrease in arachidonic acid levels in intraperitoneally dosed C57B1/6J mouse brain after 4 hrs by LC-MS; assay type: functional, organism-based
Outline: (§4)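 Male C57Bl/6J mice given 4, 8, 16 or 40 mg kg^-1 i.p. in 4:1 PEG300:Tween80 at 4 μl g^-1, or vehicle, and killed after 4 h. Whole-brain lipids were quantified by LC-MS.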

Mus musculus [10] = assay: Inhibition of NTE-like in C57B1/6J mouse brain membrane at 16 mg/kg, ip after 4 hrs by competitive activity-based protein profiling-MudPIT method; assay type: functional, organism-based; set-up: dose 16 mg/kg; outline: as §2
Mus musculus [11] = assay: Change in free fatty acid level in C57B1/6J mouse brain at 16 mg/kg, ip by LC-MS; assay type: functional, organism-based; set-up: dose 16 mg/kg
Outline: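 Mice received 16 mg kg^-1 i.p. in 4:1 PEG300:Tween80 and were killed at 0.5, 1, 2, 4, 8 and 24 h. Brain lipids, including N-acylethanolamines, MAGs, free fatty acids and arachidonic acid, were measured by LC-MS.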

Mus musculus [12] = assay: Change in 2-AG levels in intraperitoneally dosed C57B1/6J mouse brain by LC-MS; assay type: functional, organism-based; outline: as §4
Mus musculus [13] = assay: Inhibition of FAAH in C57B1/6J mouse brain membrane at 16 mg/kg, ip after 4 hrs by competitive activity-based protein profiling method relative to control; assay type: functional; set-up: scale not given: the % may be the effect or the level left; conditions: route intraperitoneal; outline: as §1
Mus musculus [14] = assay: Inhibition of FAAH in C57B1/6J mouse brain membrane at 16 mg/kg, ip after 0.5-24 hrs by competitive activity-based protein profiling method; assay type: functional; conditions: route intraperitoneal; outline: as §1
[15] = target: T1, Diacylglycerol lipase-alpha (Homo sapiens) (UniProt Q9Y4D2); assay: Inhibition of recombinant DAGLalpha expressed in HEK293 cells assessed as hydrolysis of 1-stearoyl-2-arachidonoyl-glycerol to 2-AG at 10 uM after 30 mins by LC-MS method; assay type: cell-based
T1 sequence (whole entry): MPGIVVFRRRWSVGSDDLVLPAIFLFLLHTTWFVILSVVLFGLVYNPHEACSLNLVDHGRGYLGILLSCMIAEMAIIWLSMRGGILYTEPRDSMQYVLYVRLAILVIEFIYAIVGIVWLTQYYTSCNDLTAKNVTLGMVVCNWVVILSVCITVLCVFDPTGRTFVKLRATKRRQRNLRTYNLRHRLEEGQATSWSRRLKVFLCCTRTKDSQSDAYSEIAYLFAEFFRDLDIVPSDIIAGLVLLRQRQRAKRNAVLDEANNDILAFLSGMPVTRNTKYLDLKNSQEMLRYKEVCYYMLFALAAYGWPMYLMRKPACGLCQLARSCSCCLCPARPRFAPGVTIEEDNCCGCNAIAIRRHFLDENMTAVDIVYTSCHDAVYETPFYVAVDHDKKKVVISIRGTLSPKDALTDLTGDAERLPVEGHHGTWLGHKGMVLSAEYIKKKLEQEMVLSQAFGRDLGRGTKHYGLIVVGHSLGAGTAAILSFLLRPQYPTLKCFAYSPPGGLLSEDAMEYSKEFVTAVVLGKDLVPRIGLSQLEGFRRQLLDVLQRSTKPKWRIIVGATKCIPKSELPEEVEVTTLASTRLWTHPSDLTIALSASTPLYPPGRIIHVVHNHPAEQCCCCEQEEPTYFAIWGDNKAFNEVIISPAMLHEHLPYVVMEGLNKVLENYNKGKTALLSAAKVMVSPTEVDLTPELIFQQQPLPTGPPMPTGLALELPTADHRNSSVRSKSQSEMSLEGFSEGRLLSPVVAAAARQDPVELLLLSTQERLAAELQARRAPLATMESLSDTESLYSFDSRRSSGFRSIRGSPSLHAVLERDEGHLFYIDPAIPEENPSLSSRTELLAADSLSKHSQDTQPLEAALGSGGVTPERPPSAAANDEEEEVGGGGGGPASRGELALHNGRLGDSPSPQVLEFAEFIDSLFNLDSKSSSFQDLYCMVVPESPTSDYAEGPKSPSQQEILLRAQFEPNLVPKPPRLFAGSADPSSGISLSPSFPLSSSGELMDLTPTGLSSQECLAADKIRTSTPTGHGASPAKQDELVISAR

Mus musculus [16] = assay: Induction of hypothermia in CB1 receptor deficient C57B1/6J mouse at 16 mg/kg, ip; assay type: functional, organism-based; set-up: dose 16 mg/kg
Outline: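 Male C57Bl/6J mice, 6-8 weeks, 20-26 g, given 16 mg kg^-1 i.p. in 4:1 v/v PEG300:Tween80 at 4 μl g^-1; vehicle controls received PEG300:Tween80 alone. Cannabinoid effects were scored in the tetrad test.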

Mus musculus [17] = assay: Inhibition of AARE in C57B1/6J mouse brain membrane at 16 mg/kg, ip after 4 hrs by competitive activity-based protein profiling-MudPIT method; assay type: functional, organism-based; set-up: dose 16 mg/kg; outline: as §3

O=C(Oc1ccc([N+](=O)[O-])cc1)N1CCC(C(O)(c2ccc3c(c2)OCO3)c2ccc3c(c2)OCO3)CC1
active: inhibition (Mus musculus [1]) Dose-dependent effect | inhibition (Mus musculus [3]) | inhibition (Mus musculus [4]) | Activity (Mus musculus [9])
70%: inhibition in vivo at 16 mg/kg (Mus musculus [14])
inactive: inhibition (Mus musculus [2]) | inhibition (Mus musculus [5]) | inhibition (Mus musculus [6]) | inhibition (Mus musculus [7]) | inhibition (Mus musculus [8]) | inhibition (Mus musculus [10]) | Activity (Mus musculus [11]) | Activity (Mus musculus [12]) | inhibition [15] | Activity (Mus musculus [16]) | inhibition (Mus musculus [17])
35%: Activity (Mus musculus [13])
